PGC1a acetyl inh – modulators of PGC1a acetylation; U2OS PGC1a acetylation, AlphaScreen anti-acetyl-lysine; with virally co-expressed GCN5 acetyltransferase; hit rate 0.17% among 350,000; inhibition, % at 15.6 µM;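 active = every replicate shows inhibition of at least 40%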;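 note: 0% = neutral control wells and 100% = positive control wells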
ARNT TACC3 PPI – disruptors of human ARNT/TACC3 interaction | Q9Y6A5 | AlphaScreen His-ARNT PAS-B/GST-TACC3 binding, luminescence; TACC3 fragment carries E629A point mutation | inhibition, % at 9.99 µM | hit rate 0.66% among 390,000;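 active = mean inhibition of replicates at least 50% and at least half of replicates each reaching 50%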;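 note: 0% = complete ARNT plus TACC3 wells and 100% = ARNT alone without TACC3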
CAL PDZ FP-1 – human CAL PDZ-peptide interaction inhibition; Q9HD26; purified CAL PDZ, TMR-peptide fluorescence polarization, 1 h; inhibition, % at 20 µM; hit rate 0.02% among 330,000;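 active = highest replicate inhibition of at least 40%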;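 note: plate controls were DMSO neutral control wells for no effect and unlabeled competitor peptide control wells for full effect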
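Assay system – tagged CAL PDZ protein CerCALP, purified · Timing – 1 h at RT · Compound – single point, 20 µM · Measured by – fluorescence polarization from S- and P-plane intensities, G-factor corrected · Evaluation – inhibition from polarization loss · Probe or stimulus – TMR reporter peptide T*-PRC34 · Buffer or medium – pH 7.4 phosphate-saline buffer, reducing agent, detergent, IgG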
CAL PDZ FP-2 – blocks peptide binding to the human CAL PDZ domain | purified CAL PDZ, TMR-peptide fluorescence polarization, 1 h | Q9HD26 | inhibition, % at 24.9 µM | hit rate 0.92% among 300,000;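 active = mean inhibition of at least 30% with at least half of replicates also reaching 30%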;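 note: 0% = DMSO neutral control and 100% = excess unlabeled competitor peptide PRC23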
F508del corr – correctors of CFTR F508del function in bronchial epithelial cells; CFBE cells, YFP halide quenching; stimulated with forskolin plus potentiator P3; % fluorescence drop versus neutral controls; activity (quench increase), % at 7.58 µM; hit rate 0.36% among 350,000; AID 720511;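 active = mean added fluorescence quench of at least 8% versus neutral control, with both replicates also reaching 8%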;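 note: cells transiently co-express mutant CFTR-F508del with the halide-sensitive YFP; corrector assay measuring rescue of mutant channel to the surface after 24 h compound exposure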
miR-122 sensor – blocks miR-122 activity in Huh7 sensor cells | Huh7 miR-122 Renilla luciferase sensor, 48 h; neutral wells = 0, positive control = 100 | activation (reporter increase), % at 12.5 µM | hit rate 0.3% among 340,000 | AID 602342;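 active = mean replicate activation score at least 90 and every replicate individually at or above 90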;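 note: higher luciferase means less miR-122 activity so hits act as miR-122 inhibitors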
ARNT Alpha ctr – interferes with AlphaScreen signal, flagging false ARNT-TACC3 hits; shares compounds with ARNT TACC3 PPI; His-ARNT PASB-GST AlphaScreen artifact counter-screen, luminescence; AC50, µM (top dose mostly 68 µM), inactives show top-dose activity change, negative = signal decrease; hit rate 50% among 1,200; AID 651705;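 active = every separate test run was called active for a drop in luminescence, with AC50 within twice the top valid dose, actives reach about 71 µM in these data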
* marks the source's active call; other numbers are inactive results; / = not tested or not shown; + = active, no number; [ ] = another dose, or the depositor's remark. Compounds with a hit are over-represented: about 1.7% of the library has one in this group of screens.

SMILES	PGC1a acetyl inh	ARNT TACC3 PPI	CAL PDZ FP-1	CAL PDZ FP-2	F508del corr	miR-122 sensor	ARNT Alpha ctr
C[C@@H](Nc1nc(-c2ccccn2)nnc1-c1ccccc1)c1ccccc1	/	/	/	/	/	/	2.4µM*
Cc1cc(C)n(S(=O)(=O)c2ccc(Cl)cc2)n1	2	+	-1	-3	-6	0	2%
Oc1c(C(Nc2cccc(C(F)(F)F)c2)c2ccncc2)ccc2cccnc12 (stereo not given)	14	53*	1	-4	-3	/	4.1µM*
CCNC(=O)C(=O)N/N=C/c1cc([N+](=O)[O-])ccc1O	0	61*	-3	-5	/	/	25µM*
O=C(C1CC1)N1CCCCN2[C@H](CO)[C@@H](c3ccc(C#CC4CC4)cc3)[C@@H]2C1	5	1	/	/	-1	10[16.7 µM]	/
Cc1ccc(S(=O)(=O)Nc2cccc3c2O[C@@H](CN(C)CC2CCCCC2)[C@@H](C)CN([C@@H](C)CO)C3=O)cc1	-2	-7	/	/	-1	27[16.7 µM]	/
Nc1ccc(C(=O)Nc2ccc3c(O)cc(S(=O)(=O)O)cc3c2)cc1	-6	69*	0	/	-1	-5	-34%
Cc1ccc(C(=O)OC(C)C(=O)NC2CCCCC2C)s1 (stereo not given)	-1	1	-1	/	-1	-1	/
COCC(=O)Nc1ccc2c(c1)OC[C@H](C)N(C(=O)c1ccccn1)C[C@@H](C)[C@@H](OC)CN(C)C2=O	-3	33	/	/	3	-11[16.7 µM]	/
O=C(c1ccccn1)N1CC[C@@H]2[C@H](CO)Nc3ccc(Br)cc3[C@@H]21	9	77*	/	/	-2	8[16.7 µM]	45µM*
O=C(N[C@H]1CC[C@@H](CCn2cc(-c3ccccn3)nn2)O[C@H]1CO)c1cccnc1	-5	69*	/	/	1	/	26µM*
CC(=O)Nc1nc(N)n(-c2ccccc2)n1	4	2	-3	-6	/	-4	/
Cc1nn2c(-c3ccccc3)nnc2c2ccccc12	11	4	/	-1	/	-10	/
CCOC(=O)c1ccc(-n2c(C)nc3c(cnn3-c3ccc(Cl)cc3)c2=O)cc1	10	-27	1	-4	/	2	/
C[C@]12CC[C@H](O)CC1=CCC1C2CC[C@@]2(C)C1CC[C@@H]2NC(=O)[C@@H](N)Cc1cnc[nH]1 (stereo not given in full)	12	62*	0	1	2	2	-12%
C[C@@H]1CCCCO[C@H](CN(C)C(=O)Nc2ccccc2)[C@@H](C)CN([C@@H](C)CO)C(=O)c2cc(NC(=O)c3ccccc3)ccc2O1	-4	-10	/	/	0	4[16.7 µM]	/
C[C@@H]1CN([C@H](C)CO)S(=O)(=O)c2ccc(/C=C/c3ccccc3)cc2O[C@H]1CN(C)C(=O)c1ccncc1	2	5	/	/	0	-3[16.7 µM]	/
O=C(Nc1ccc2nc(-c3ccccn3)[nH]c2c1)C1CCCCC1	-8	59*	-2	-5	/	12	-7%
Cn1c(=O)c(=O)n(C)c2cc(N3CCOCC3)c(NS(=O)(=O)c3ccc(Br)cc3)cc21	4	4	0	-3	0	-3	/
Cc1ccc(S(=O)(=O)N2CCC(C(=O)OCC(=O)NCc3cccc(Cl)c3)CC2)cc1C	-6	0	-2	-1	2	-5	/
O=c1ccc(-c2ccc(S(=O)(=O)Nc3ccc(F)cc3)s2)n[nH]1	-2	50*	-1	-6	-3	10	-9%
CSCCC(=O)Nc1nc(-c2ccccn2)cs1	/	58*	-2	-4	-3	/	71µM*
COc1ccc(N2CCN(C(CNC(=O)C(=O)NCCCn3ccnc3)c3ccco3)CC2)cc1 (stereo not given)	9	2	-2	-4	-1	/	/
COCC(=O)N(C)C[C@H]1Oc2ncc(-c3ccccc3F)cc2C(=O)N([C@@H](C)CO)C[C@H]1C	7	-13	/	/	-3	/	/
CO[C@@H]1CN(C)C(=O)c2ccc(NS(=O)(=O)c3ccccc3)cc2OC[C@@H](C)N(C)C[C@@H]1C	-7	/	/	/	0	-2[16.7 µM]	/
SMILES	PGC1a acetyl inh	ARNT TACC3 PPI	CAL PDZ FP-1	CAL PDZ FP-2	F508del corr	miR-122 sensor	ARNT Alpha ctr
Cc1ccccc1-n1c(SCC(=O)Nc2ccc3c(c2)OCO3)nnc1-c1ccccn1	10	61*	-2	-2	/	-3	-31%
C[C@@H]1CN([C@@H](C)CO)C(=O)c2cc(NC(=O)Nc3ccc4c(c3)OCO4)ccc2O[C@@H]1CN(C)S(=O)(=O)c1cccs1	4	9	/	/	2	4[16.7 µM]	/
COc1ccc(CN(C)C[C@@H]2OCCCC[C@H](C)Oc3ccc(N(C)C)cc3C(=O)N([C@H](C)CO)C[C@@H]2C)cc1	1	14	/	/	-3	40[16.7 µM]	/
Cc1onc(-c2c(Cl)cccc2Cl)c1C(=O)Nc1ccc(N2CCOCC2)cc1	3	+	0	-7	0	25	-20%
CC(=O)Nc1cccc(C(=O)NNC(=O)c2ccc(NS(=O)(=O)c3cccs3)cc2)c1	0	/	/	/	-3	1	/
C#CCOc1ccc(OC)cc1C(c1c(C)[nH][nH]c1=O)c1c(C)[nH][nH]c1=O	16	37*	0	2	/	-1	2%
COc1cccc(/C=N/NC(=O)C(=O)NCc2ccco2)c1OC	/	-4	-2	-4	/	/	/
c1ccc(-c2nnc(-c3ccccn3)nc2NCC2CCOCC2)cc1	/	/	/	/	/	/	1.1µM*
CC(C)NC(=O)N(C)C[C@H]1Oc2ccc(NC(=O)Cn3cnnn3)cc2C(=O)N([C@H](C)CO)C[C@H]1C	4	/	/	/	2	1[16.7 µM]	/
O=C(Nc1ccc(N2CCN(C(=O)c3ccccc3F)CC2)cc1)c1ncn[nH]1	/	59*	-2	-2	0	/	-18%
C[C@@H]1CCCCO[C@@H](CN(C)C(=O)NC2CCCCC2)[C@@H](C)CN([C@@H](C)CO)C(=O)c2cc(NC(=O)Nc3cccc4ccccc34)ccc2O1	-8	-11	/	/	2	2[16.7 µM]	/

Screens from PubChem.
